This is an account of results in ChEMBL document CHEMBL2375287, “A novel series of histamine H4 receptor antagonists based on the pyrido[3,2-d]pyrimidine scaffold: comparison of hERG binding and target residence time with PF-3893787” (Bioorg Med Chem Lett, 2013).

In general, Ki refers to a dissociation constant, usually derived from enzyme kinetics or from competition with a known ligand. Low values mean a stronger hold on the target, high ones a looser hold on the target. The term Kd denotes the constant that tells how readily two partners part at equilibrium. A low value points to tighter binding. As a reminder, the IC50 is the midpoint of a concentration-inhibition curve. For orientation: pKb means the negative decadic logarithm of the Kb, by convention in mol/L.

Structures are written as SMILES.

The target in one experiment is Histamine H3 receptor (Homo sapiens, UniProt Q9Y5N1). The experiment in a line: Displacement of [3H]histamine from human histamine H3 receptor expressed in HEK cells. It counts as cell-based, HEK293. A general note: Loss of bound radioactivity is the signal in a displacement assay; it reports binding, not function.
Experiment [1] addresses T1, Histamine H4 receptor (Homo sapiens, UniProt Q9H3N8). The experiment is described as follows: Displacement of [3H]histamine from human histamine H4 receptor expressed in HEK cells. The format is cell-based, HEK293. An outline of the steps: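 Displacement of [3H]histamine from membranes of HEK cells transiently expressing human H4R, H3R or H1R. pKi given as mean ± SEM of at least three independent measurements; n = 2 where noted.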

A further experiment is filed under the species Homo sapiens. The experiment in a line: Selectivity ratio of Ki for human histamine H3 receptor to Ki for human histamine H4 receptor.
The target of experiment [2] is Voltage-gated inwardly rectifying potassium channel KCNH2 (Homo sapiens, UniProt Q12809). The experiment is described as follows: Displacement of [3H]astemizole from human ERG channel.
For experiment [3], the target named is T1, Histamine H4 receptor. The experiment in a line: Displacement of [3H]histamine from human histamine H4 receptor expressed in HEK cells by competitive kinetic analysis. The format is cell-based, HEK293.
Another experiment addresses Histamine H2 receptor (Homo sapiens, UniProt P25021). The experiment in a line: Displacement of [3H]histamine from human histamine H2 receptor expressed in HEK cells.
The target of experiment [4] is T1, Histamine H4 receptor. The experiment in a line: Antagonist activity at human histamine H4 receptor expressed in HEK cells assessed as inhibition of histamine-induced [35S]GTPgammaS binding. The format is functional, cell-based, HEK293. To be noted: for pKb: HEK293. On the technique in general: GTPγS is a poorly hydrolysed GTP analogue; its binding reports G protein activation.

Experiment [5] has as its target T2, Histamine H4 receptor (Mus musculus, UniProt Q91ZY2).
T2 sequence (Q91ZY2 whole entry): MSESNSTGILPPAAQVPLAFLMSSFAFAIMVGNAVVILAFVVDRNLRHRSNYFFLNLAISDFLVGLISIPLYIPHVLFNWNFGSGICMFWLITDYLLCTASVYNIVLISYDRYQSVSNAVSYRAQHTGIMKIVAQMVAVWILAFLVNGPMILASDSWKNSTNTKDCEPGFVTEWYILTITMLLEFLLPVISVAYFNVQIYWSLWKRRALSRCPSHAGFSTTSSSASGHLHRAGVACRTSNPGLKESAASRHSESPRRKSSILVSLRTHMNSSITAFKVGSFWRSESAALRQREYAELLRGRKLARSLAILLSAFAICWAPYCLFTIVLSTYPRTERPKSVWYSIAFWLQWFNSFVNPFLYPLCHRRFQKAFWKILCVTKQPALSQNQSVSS
The experiment is described as follows: Binding affinity to mouse histamine H4 receptor.

A further experiment addresses Histamine H1 receptor (Homo sapiens, UniProt P35367). The experiment in a line: Displacement of [3H]histamine from human histamine H1 receptor expressed in HEK cells.
The target of experiment [6] is Histamine H4 receptor (Rattus norvegicus, UniProt Q91ZY1). The experiment in a line: Binding affinity to rat histamine H4 receptor.
Histamine H4 receptor (Rattus norvegicus, UniProt Q91ZY1), sequence (Q91ZY1 whole entry): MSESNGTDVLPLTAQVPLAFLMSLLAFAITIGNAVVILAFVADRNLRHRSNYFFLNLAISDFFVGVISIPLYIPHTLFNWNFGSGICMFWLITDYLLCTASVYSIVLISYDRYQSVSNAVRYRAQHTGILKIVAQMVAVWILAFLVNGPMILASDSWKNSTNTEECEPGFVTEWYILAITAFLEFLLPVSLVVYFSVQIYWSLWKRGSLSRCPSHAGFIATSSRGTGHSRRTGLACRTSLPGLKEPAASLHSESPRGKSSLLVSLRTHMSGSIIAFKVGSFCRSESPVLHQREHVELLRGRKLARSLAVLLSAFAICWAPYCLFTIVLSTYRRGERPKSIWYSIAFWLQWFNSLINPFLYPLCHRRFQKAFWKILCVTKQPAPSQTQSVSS

Histamine H1 receptor, sequence (P35367 whole entry): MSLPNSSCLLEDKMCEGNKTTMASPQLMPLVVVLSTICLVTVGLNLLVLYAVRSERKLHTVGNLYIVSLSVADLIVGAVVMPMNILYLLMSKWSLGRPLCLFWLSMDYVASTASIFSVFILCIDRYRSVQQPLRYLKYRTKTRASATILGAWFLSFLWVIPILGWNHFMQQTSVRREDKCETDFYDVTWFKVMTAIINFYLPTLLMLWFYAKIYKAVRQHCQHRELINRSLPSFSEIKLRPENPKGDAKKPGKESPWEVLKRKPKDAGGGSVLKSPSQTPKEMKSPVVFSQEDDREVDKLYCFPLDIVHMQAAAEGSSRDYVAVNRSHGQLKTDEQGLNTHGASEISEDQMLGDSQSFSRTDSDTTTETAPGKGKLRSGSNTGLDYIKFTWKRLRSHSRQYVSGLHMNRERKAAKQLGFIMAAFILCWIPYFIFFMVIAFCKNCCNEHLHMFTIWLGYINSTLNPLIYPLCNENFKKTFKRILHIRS
T1 sequence (Q9H3N8 whole entry): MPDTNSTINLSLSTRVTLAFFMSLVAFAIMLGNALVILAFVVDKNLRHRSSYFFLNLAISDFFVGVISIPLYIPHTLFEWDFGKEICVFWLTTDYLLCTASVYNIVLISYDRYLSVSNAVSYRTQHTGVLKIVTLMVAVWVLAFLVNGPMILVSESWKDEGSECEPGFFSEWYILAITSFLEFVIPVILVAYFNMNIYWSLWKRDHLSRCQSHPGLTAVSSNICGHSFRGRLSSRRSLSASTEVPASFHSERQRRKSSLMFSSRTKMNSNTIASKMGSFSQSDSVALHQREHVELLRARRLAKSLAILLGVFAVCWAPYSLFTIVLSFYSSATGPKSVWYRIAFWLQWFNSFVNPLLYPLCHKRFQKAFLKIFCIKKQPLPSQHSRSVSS
Voltage-gated inwardly rectifying potassium channel KCNH2, sequence (Q12809 whole entry): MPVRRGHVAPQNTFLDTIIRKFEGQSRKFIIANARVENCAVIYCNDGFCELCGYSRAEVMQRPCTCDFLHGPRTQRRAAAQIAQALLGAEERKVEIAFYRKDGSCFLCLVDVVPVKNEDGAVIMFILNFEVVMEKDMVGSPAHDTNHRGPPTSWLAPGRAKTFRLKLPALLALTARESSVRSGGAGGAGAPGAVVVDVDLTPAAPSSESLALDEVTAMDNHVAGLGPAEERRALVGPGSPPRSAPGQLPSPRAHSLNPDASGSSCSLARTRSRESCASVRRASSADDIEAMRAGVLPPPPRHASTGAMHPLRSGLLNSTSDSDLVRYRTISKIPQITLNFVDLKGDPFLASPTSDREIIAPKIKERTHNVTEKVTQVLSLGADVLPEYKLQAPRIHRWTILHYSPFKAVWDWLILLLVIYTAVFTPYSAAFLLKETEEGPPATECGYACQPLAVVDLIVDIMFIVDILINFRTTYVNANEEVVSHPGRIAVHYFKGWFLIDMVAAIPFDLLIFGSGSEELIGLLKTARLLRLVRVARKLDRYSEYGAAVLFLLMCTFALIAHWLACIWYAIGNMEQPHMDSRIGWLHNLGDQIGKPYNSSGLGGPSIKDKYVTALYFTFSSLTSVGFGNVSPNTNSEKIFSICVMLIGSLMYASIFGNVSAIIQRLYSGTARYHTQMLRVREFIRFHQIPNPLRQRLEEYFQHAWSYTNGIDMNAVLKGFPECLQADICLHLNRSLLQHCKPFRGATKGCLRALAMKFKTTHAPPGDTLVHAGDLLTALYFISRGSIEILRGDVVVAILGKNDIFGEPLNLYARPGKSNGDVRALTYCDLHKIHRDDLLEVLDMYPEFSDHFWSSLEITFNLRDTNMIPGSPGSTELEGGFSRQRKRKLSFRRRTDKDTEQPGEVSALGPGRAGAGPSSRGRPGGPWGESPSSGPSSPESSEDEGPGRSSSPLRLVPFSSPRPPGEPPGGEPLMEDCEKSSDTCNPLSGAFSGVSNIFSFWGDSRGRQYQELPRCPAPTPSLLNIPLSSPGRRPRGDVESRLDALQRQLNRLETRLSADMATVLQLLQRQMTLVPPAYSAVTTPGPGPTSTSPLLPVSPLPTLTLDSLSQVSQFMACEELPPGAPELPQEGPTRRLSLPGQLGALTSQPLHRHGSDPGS
Histamine H3 receptor, sequence (Q9Y5N1 whole entry): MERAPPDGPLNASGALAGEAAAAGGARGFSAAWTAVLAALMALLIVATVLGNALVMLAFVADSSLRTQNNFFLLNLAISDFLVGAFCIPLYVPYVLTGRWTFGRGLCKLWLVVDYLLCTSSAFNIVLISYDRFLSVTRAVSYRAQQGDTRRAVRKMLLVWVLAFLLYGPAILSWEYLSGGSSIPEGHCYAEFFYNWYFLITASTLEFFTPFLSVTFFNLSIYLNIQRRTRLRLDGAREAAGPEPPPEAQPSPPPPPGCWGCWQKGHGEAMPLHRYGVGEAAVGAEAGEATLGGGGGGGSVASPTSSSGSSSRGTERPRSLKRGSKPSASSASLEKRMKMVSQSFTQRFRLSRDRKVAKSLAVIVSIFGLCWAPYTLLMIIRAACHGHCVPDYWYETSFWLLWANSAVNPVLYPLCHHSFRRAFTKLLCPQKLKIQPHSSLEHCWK
Histamine H2 receptor, sequence (P25021 whole entry): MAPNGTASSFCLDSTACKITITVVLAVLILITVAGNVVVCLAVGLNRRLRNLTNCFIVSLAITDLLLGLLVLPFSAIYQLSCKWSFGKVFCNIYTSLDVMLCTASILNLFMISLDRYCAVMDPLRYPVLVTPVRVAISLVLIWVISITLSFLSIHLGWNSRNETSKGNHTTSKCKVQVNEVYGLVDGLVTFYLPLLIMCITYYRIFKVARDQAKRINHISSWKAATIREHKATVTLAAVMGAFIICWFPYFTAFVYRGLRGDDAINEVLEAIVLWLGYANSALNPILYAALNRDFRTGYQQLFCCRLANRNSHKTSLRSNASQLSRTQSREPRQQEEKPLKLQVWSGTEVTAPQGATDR

Regarding `CNC1CN(c2nc(N)nc3cc(C(C)C)cnc23)C1`, the Ki is 832 nM at Histamine H3 receptor and 25.1 nM on Histamine H4 receptor [1].
On to `CCc1ccc2c(N3CCNCC3)nc(N)nc2c1`, for which, in the experiment listed under Homo sapiens, the Ratio Ki was found to be 15. Moreover, the Ki is 219 nM on Histamine H3 receptor, 14.8 nM at Histamine H4 receptor [1] and 1510 nM in experiment [2].
On the same counts, the results for `Nc1nc(N2CCNCC2)c2ccc(C3CCCC3)cc2n1` are 27, 331 nM, 12.3 nM and 3390 nM.
Molecule `CN1CCN(c2nc(N)nc3cccnc23)CC1` had a Ki on Histamine H4 receptor [1] of 30.9 nM.
Take `Nc1nc(N2CCNCC2)c2ccc(C3CC3)cc2n1`: the Ratio Ki in the experiment listed under Homo sapiens is 13. Besides, the values for the Ki (on Histamine H3 receptor; on Histamine H4 receptor [1]; in [2]) were 155 nM, 11.5 nM and 4680 nM, respectively.
On the same counts, the results for `CN[C@@H]1CCN(c2nc(N)nc3cc(C4CC4)cnc23)C1` are 98, 1000 nM, 10.2 nM and > 100000 nM.
On the same counts, the results for `CCc1ccc2c(N3CC[C@@H](NC)C3)nc(N)nc2c1` are 56, 603 nM, 17 nM and 2750 nM.
Consider `CN[C@@H]1CCN(c2nc(N)nc3cc(C(C)C)cnc23)C1`, for which the Ratio Ki in the experiment filed under Homo sapiens was 12. Further, the Ki at Histamine H3 receptor was 145 nM; at Histamine H4 receptor [1], 12.3 nM.
As to `CNC1CN(c2nc(N)nc3cc(C4CC4)ccc23)C1`, in the experiment listed under Homo sapiens, the Ratio Ki worked out at 98. Also, the Ki at Histamine H3 receptor is 692 nM; at Histamine H4 receptor [1], 7.08 nM; in experiment [2] it was 3630 nM.
On the same counts, the results for `CNC1CN(c2nc(N)nc3cc(C4CCCC4)ccc23)C1` are 47, 158 nM, 3.39 nM and 832 nM.
On to `CN[C@@H]1CCN(c2nc(N)nc3cc(C4CC4)ccc23)C1`, for which the Ratio Ki in the experiment listed under Homo sapiens was 8. Besides, the Ki on Histamine H3 receptor was 178 nM; at Histamine H4 receptor [1], 21.9 nM.
Regarding `CNC1CN(c2nc(N)nc3cc(C4CCCC4)cnc23)C1`, the affinity at Histamine H4 receptor [3], expressed as Kd, was 10.2 nM. Also, the Ki on Histamine H2 receptor was 2820 nM; at Histamine H3 receptor, 151 nM; at Histamine H4 receptor [5] it was 19.5 nM; on Histamine H4 receptor [1], 6.46 nM; in experiment [2], > 100000 nM; at Histamine H1 receptor, 16600 nM. The same molecule showed a Ki at Histamine H4 receptor [6] of 27.5 nM. For the same molecule, the Ratio Ki in the experiment filed under Homo sapiens came out at 23. Also, the IC50 on Histamine H4 receptor [4] is 97.7 nM. The pKb at Histamine H4 receptor [4] came out at 8.2.
Regarding `CN[C@@H]1CCN(c2cc(NCC3CC3)nc(N)n2)C1` [ADRIFORANT], the Kd on Histamine H4 receptor [3] is 25.1 nM. Moreover, in the experiment listed under Homo sapiens, the Ratio Ki was determined as 22. Besides, the IC50 on Histamine H4 receptor [4] was 53.7 nM. For the same molecule, at Histamine H4 receptor [4], the pKb amounted to 8.46. Besides, the Ki at Histamine H3 receptor is 186 nM; at Histamine H4 receptor [5], 55 nM; on Histamine H4 receptor [1] it was 10.2 nM; in experiment [2], 3470 nM; on Histamine H4 receptor [6], 55 nM.
In the case of `CCc1cnc2c(N3CC(NC)C3)nc(N)nc2c1`, the Kd on Histamine H4 receptor [3] was 8.51 nM. The Ki is 14100 nM at Histamine H2 receptor; 776 nM at Histamine H3 receptor; 50.1 nM at Histamine H4 receptor [5]; 10.7 nM at Histamine H4 receptor [1]; 34700 nM in [2]; 33900 nM at Histamine H1 receptor. On Histamine H4 receptor [6], this molecule had a Ki of 70.8 nM. For the same molecule, the Ratio Ki in the experiment filed under Homo sapiens was determined as 72. Also, the IC50 at Histamine H4 receptor [4] was 112 nM. Further, at Histamine H4 receptor [4], the negative-log Kb (pKb) was 8.14.
As for `CNC1CN(c2nc(N)nc3cc(C#N)cnc23)C1`, the Ratio Ki in the experiment filed under Homo sapiens was 186. Also, the values for the Ki (on Histamine H3 receptor; at Histamine H4 receptor [1]; in experiment [2]) were 9550 nM, 53.7 nM and > 100000 nM, respectively.
Take `CCc1cnc2c(N3CC[C@@H](NC)C3)nc(N)nc2c1`: on Histamine H4 receptor [3], the Kd is 21.4 nM. Besides, the Ki is 3160 nM on Histamine H2 receptor; 1510 nM at Histamine H3 receptor; 85.1 nM on Histamine H4 receptor [5]; 9.12 nM at Histamine H4 receptor [1]; 43700 nM in experiment [2]; 11200 nM on Histamine H1 receptor. At Histamine H4 receptor [6], this molecule gave a Ki of 138 nM. Besides, the Ratio Ki in the experiment listed under Homo sapiens was 166. For the same molecule, the IC50 at Histamine H4 receptor [4] was 126 nM. Besides, the pKb on Histamine H4 receptor [4] was 8.08.
For `CNC1CN(c2nc(N)nc3cc(C4CC4)cnc23)C1`, binding on Histamine H4 receptor [3] was put at a Kd of 13.5 nM. In the experiment listed under Homo sapiens, the Ratio Ki turned out to be 120. Also, at Histamine H4 receptor [4], the IC50 is 70.8 nM. For the same molecule, the pKb on Histamine H4 receptor [4] amounted to 8.33. The inhibition constant Ki at Histamine H3 receptor was 631 nM; at Histamine H4 receptor [5], 15.1 nM; at Histamine H4 receptor [1], 5.25 nM; in experiment [2] it was > 100000 nM; at Histamine H1 receptor, 20900 nM; at Histamine H4 receptor [6], 29.5 nM.
On to `CC(C)(C)c1ccc2c(N3CCNCC3)nc(N)nc2c1`, for which the Ratio Ki in the experiment listed under Homo sapiens came to 24. Moreover, the Ki at Histamine H3 receptor is 851 nM; at Histamine H4 receptor [1] it was 35.5 nM.
In the case of `CCc1cnc2c(N3CCN(C)CC3)nc(N)nc2c1`, the figures for the Ki at Histamine H3 receptor and on Histamine H4 receptor [1] were 214 nM and 9.33 nM, respectively.
On Histamine H4 receptor [1], `CN1CCN(c2nc(N)nc3ccccc23)CC1` showed a Ki of 44.7 nM.
Consider `CCc1ccc2c(N3CC(NC)C3)nc(N)nc2c1`, for which the Ratio Ki in the experiment filed under Homo sapiens worked out at 89. Besides, the Ki at Histamine H3 receptor was 617 nM; at Histamine H4 receptor [1], 11.2 nM; in experiment [2], 2450 nM.
In the case of `Nc1nc(N2CCNCC2)c2ccc(-c3ccco3)cc2n1`, binding on Histamine H4 receptor [3] was put at a Kd of 40.7 nM. Also, the Ki at Histamine H4 receptor [1] was 15.1 nM.
On to `CNC1CN(c2nc(N)nc3cc(C(C)(C)C)ccc23)C1`, for which the Ratio Ki in the experiment filed under Homo sapiens stood at 32. For the same molecule, the Ki is 490 nM on Histamine H3 receptor and 15.1 nM on Histamine H4 receptor [1].
